Measured values reported in ChEMBL document CHEMBL2086369, “Design, synthesis, and pharmacological characterization of indol-3-ylacetamides, indol-3-yloxoacetamides, and indol-3-ylcarboxamides: potent and selective CB2 cannabinoid receptor inverse agonists” (J Med Chem, 2012).
Activity calls are given as the source filed them. The rule behind the calls is not given here.

What follows are molecules tested on Mus musculus (assay: Antinociceptive activity in mouse assessed as reduction of formalin-induced nocifensive response at 1 to 3 mg/kg, ip administered 15 mins before formalin challenge measured for 0 to 7 mins).
Assay type: functional, organism-based
Procedure, shortened: (§1)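 Mice (n = 8−10 per group) got compound ip (1 or 3 mg/kg) or vehicle 15 min before formalin (1.25% in saline, 30 μL) into the dorsal hindpaw. Where used, COR167 (1 mg/kg, ip) was given 5 min before compound. Time spent licking plus elevating the paw was scored every 5 min over phase 1 (0−7 min) and phase 2 (15−60 min). Mean ± SEM; ANOVA with Dunnett's test.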

In the case of `CCCCCn1cc(C(=O)C(=O)NC23CC4CC(CC(C4)C2)C3)c2cc(-c3ccco3)ccc21`, the Activity is reported as “inactive”.
`CCCCCn1cc(C(=O)NC23CC4CC(CC(C4)C2)C3)c2cc(-c3ccco3)ccc21` was tested, and the Activity was “inactive”.

Each molecule was assayed on Mus musculus (assay: Analgesic activity in mouse assessed as reduction of formalin-induced inflammatory pain at 1 mg/kg, ip administered 15 mins before formalin challenge measured for 15 to 60 mins in presence of CB2 agonist COR167).
Assay type: functional, organism-based
Design: dose 1 mg/kg
Procedure, shortened: as §1

In the case of `CCCCCn1cc(C(=O)C(=O)NC23CC4CC(CC(C4)C2)C3)c2cc(-c3ccco3)ccc21`, the Activity is reported as “Active”.
In the case of `CCCCCn1cc(C(=O)NC23CC4CC(CC(C4)C2)C3)c2cc(-c3ccco3)ccc21`, the Activity is reported as “inactive”.

Each molecule was assayed against Cannabinoid receptor 1 (Homo sapiens, UniProt P21554) (assay: biochemical).
Cannabinoid receptor 1, sequence (P21554 whole entry): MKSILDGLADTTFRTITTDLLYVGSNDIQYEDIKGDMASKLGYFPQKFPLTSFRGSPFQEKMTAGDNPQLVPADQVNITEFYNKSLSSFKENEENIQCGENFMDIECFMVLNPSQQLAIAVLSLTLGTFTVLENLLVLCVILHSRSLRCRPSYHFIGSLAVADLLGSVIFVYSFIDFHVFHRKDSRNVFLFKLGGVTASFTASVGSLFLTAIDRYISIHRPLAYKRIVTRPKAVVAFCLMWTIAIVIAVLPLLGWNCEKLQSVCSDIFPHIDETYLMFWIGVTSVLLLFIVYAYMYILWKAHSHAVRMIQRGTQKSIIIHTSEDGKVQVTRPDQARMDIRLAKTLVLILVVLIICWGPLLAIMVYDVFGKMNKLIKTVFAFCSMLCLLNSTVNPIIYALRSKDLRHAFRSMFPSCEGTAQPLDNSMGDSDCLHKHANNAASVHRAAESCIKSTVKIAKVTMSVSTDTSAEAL
Assay type: cell-based, HEK293

Point of comparison: `CCCCCn1cc(C(=O)NC23CC4CC(CC(C4)C2)C3)c2cc(-c3cccs3)ccc21`, Ki 3620 nM. Against it:
- CCCCCn1cc(C(=O)NC23CC4CC(CC(C4)C2)C3)c2cc(-c3ccccc3)ccc21 — 3.4-fold lower, 1050 nM
- CCCCCn1cc(CC(=O)NC23CC4CC(CC(C4)C2)C3)c2cc(-c3ccco3)ccc21 — 2.2-fold lower, 1660 nM
- O=C(Cc1c[nH]c2ccc(-c3ccccc3)cc12)NC12CC3CC(CC(C3)C1)C2 — higher, > 10000 nM
- CCCCCn1cc(CC(=O)NC23CC4CC(CC(C4)C2)C3)c2cc(Br)ccc21 — 1.5-fold higher, 5510 nM
- C=CCn1cc(CC(=O)NC2CCCCCC2)c2cc(-c3ccco3)ccc21 — higher, > 10000 nM
- C=CCn1cc(C(=O)NC23CC4CC(CC(C4)C2)C3)c2cc(-c3ccccc3)ccc21 — 75-fold lower, 48.2 nM
- CCCCCn1cc(CC(=O)NC23CC4CC(CC(C4)C2)C3)c2cc(-c3ccccc3)ccc21 — 1.5-fold lower, 2380 nM
- CCCn1cc(CC(=O)NC23CC4CC(CC(C4)C2)C3)c2cc(-c3ccccc3)ccc21 — 2.4-fold lower, 1510 nM
- O=C(Cc1cn(Cc2ccccc2)c2ccc(-c3ccccc3)cc12)NC12CC3CC(CC(C3)C1)C2 — higher, > 10000 nM
- C=CCn1cc(CC(=O)NC23CC4CC(CC(C4)C2)C3)c2cc(Br)ccc21 — higher, > 10000 nM
- C=CCn1cc(C(=O)NC23CC4CC(CC(C4)C2)C3)c2cc(-c3ccco3)ccc21 — within 1.5-fold, 2790 nM
- CCCCCn1cc(C(=O)C(=O)NC23CC4CC(CC(C4)C2)C3)c2cc(-c3ccco3)ccc21 — 10-fold lower, 345 nM
- CCCCCn1cc(C(=O)NC23CC4CC(CC(C4)C2)C3)c2cc(-c3ccco3)ccc21 — 11-fold lower, 342 nM

These molecules were tested against T1, Cannabinoid receptor 2 (Homo sapiens, UniProt P34972) (assay: Displacement of [3H]CP-55,940 from human recombinant CB2 receptor transfected in HEK cells).
T1 sequence (P34972 whole entry): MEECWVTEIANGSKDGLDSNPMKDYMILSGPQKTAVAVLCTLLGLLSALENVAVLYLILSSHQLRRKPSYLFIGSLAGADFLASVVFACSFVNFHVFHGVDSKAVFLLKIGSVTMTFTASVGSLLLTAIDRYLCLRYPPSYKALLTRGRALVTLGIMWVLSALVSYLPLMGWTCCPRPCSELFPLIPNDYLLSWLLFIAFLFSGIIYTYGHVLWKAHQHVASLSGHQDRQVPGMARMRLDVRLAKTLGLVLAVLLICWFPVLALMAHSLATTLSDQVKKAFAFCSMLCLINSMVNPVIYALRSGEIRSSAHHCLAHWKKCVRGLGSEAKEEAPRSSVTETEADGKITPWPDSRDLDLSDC
Assay type: cell-based, HEK293

Point of comparison: `O=C(Cc1c[nH]c2ccc(-c3ccccc3)cc12)NC12CC3CC(CC(C3)C1)C2`, Ki 70.8 nM. Against it:
- CCCCCn1cc(C(=O)NC23CC4CC(CC(C4)C2)C3)c2cc(-c3ccccc3)ccc21 — 6.1-fold lower, 11.6 nM
- CCCCCn1cc(CC(=O)NC23CC4CC(CC(C4)C2)C3)c2cc(-c3ccco3)ccc21 — 1.6-fold higher, 110 nM
- CCCCCn1cc(CC(=O)NC23CC4CC(CC(C4)C2)C3)c2cc(Br)ccc21 — 2.4-fold higher, 170 nM
- CCCCCn1cc(C(=O)NC23CC4CC(CC(C4)C2)C3)c2cc(-c3cccs3)ccc21 — 11-fold lower, 6.37 nM
- C=CCn1cc(CC(=O)NC2CCCCCC2)c2cc(-c3ccco3)ccc21 — 5.3-fold higher, 377 nM
- C=CCn1cc(C(=O)NC23CC4CC(CC(C4)C2)C3)c2cc(-c3ccccc3)ccc21 — 39-fold lower, 1.82 nM
- CCCCCn1cc(CC(=O)NC23CC4CC(CC(C4)C2)C3)c2cc(-c3ccccc3)ccc21 — within 1.5-fold, 70 nM
- CCCn1cc(CC(=O)NC23CC4CC(CC(C4)C2)C3)c2cc(-c3ccccc3)ccc21 — 6-fold lower, 11.8 nM
- O=C(Cc1cn(Cc2ccccc2)c2ccc(-c3ccccc3)cc12)NC12CC3CC(CC(C3)C1)C2 — 2.7-fold higher, 189 nM
- C=CCn1cc(CC(=O)NC23CC4CC(CC(C4)C2)C3)c2cc(Br)ccc21 — 15-fold higher, 1090 nM
- C=CCn1cc(C(=O)NC23CC4CC(CC(C4)C2)C3)c2cc(-c3ccco3)ccc21 — 12-fold lower, 5.73 nM
- CCCCCn1cc(C(=O)C(=O)NC23CC4CC(CC(C4)C2)C3)c2cc(-c3ccco3)ccc21 — 190-fold lower, 0.37 nM
- CCCCCn1cc(C(=O)NC23CC4CC(CC(C4)C2)C3)c2cc(-c3ccco3)ccc21 — 29-fold lower, 2.48 nM

The molecules below were run against T1, Cannabinoid receptor 2 (assay: Inverse agonist activity at human CB2 receptor expressed in CHO cells assessed as increase of forskolin-induced cAMP level at 1 uM by scintillation counting).
Assay type: functional, cell-based
Procedure, shortened: (§2)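 CHO cells expressing human CB2, trypsinized, 1 × 10⁶ cells per assay in HEPES-buffered saline with glucose, pH 7.4, 37 °C. Preincubated 10 min with 0.5 mM Ro 20-1724. Compound tested with 1 μM forskolin. Stopped with cold 6% TCA, ether-extracted, cAMP measured by [³H]cAMP competition binding to adrenal binding protein with scintillation counting. Given as % cAMP increase; means of ≥4 experiments in duplicate.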

Point of comparison: `CCCCCn1cc(C(=O)NC23CC4CC(CC(C4)C2)C3)c2cc(-c3ccco3)ccc21`, Activity 93%. Against it:
- CCCCCn1cc(C(=O)NC23CC4CC(CC(C4)C2)C3)c2cc(-c3cccs3)ccc21 — higher, 106%
- CCCCCn1cc(C(=O)C(=O)NC23CC4CC(CC(C4)C2)C3)c2cc(-c3ccco3)ccc21 — higher, 138%

Each molecule was assayed on Mus musculus (assay: Analgesic activity in ip dosed mouse assessed as reduction of formalin-induced inflammatory pain administered 15 mins before formalin challenge measured for 15 to 60 mins).
Assay type: functional, organism-based
Procedure, shortened: as §1

With `CCCCCn1cc(C(=O)C(=O)NC23CC4CC(CC(C4)C2)C3)c2cc(-c3ccco3)ccc21` the Activity was “Dose-dependent effect”.
`CCCCCn1cc(C(=O)NC23CC4CC(CC(C4)C2)C3)c2cc(-c3ccco3)ccc21` was tested, and the Activity was “Dose-dependent effect”.

Each molecule was assayed against T1, Cannabinoid receptor 2 (assay: Inverse agonist activity at human CB2 receptor expressed in CHO cells assessed as increase of forskolin-induced cAMP level at 10 uM by scintillation counting).
Assay type: functional, cell-based
Procedure, shortened: as §2

Point of comparison: `CCCCCn1cc(C(=O)NC23CC4CC(CC(C4)C2)C3)c2cc(-c3ccco3)ccc21`, Activity 110%. Against it:
- CCCCCn1cc(C(=O)NC23CC4CC(CC(C4)C2)C3)c2cc(-c3cccs3)ccc21 — higher, 135%
- CCCCCn1cc(C(=O)C(=O)NC23CC4CC(CC(C4)C2)C3)c2cc(-c3ccco3)ccc21 — higher, 163%

Species on record: Homo sapiens
Test: Selectivity index, ratio of Ki for human recombinant CB1 receptor to Ki for human recombinant CB2 receptor

Point of comparison: `CCCCCn1cc(C(=O)C(=O)NC23CC4CC(CC(C4)C2)C3)c2cc(-c3ccco3)ccc21`, Ratio Ki 932. Against it:
- CCCCCn1cc(C(=O)NC23CC4CC(CC(C4)C2)C3)c2cc(-c3ccccc3)ccc21 — lower, 90.7
- CCCCCn1cc(CC(=O)NC23CC4CC(CC(C4)C2)C3)c2cc(-c3ccco3)ccc21 — lower, 15.1
- O=C(Cc1c[nH]c2ccc(-c3ccccc3)cc12)NC12CC3CC(CC(C3)C1)C2 — not separable, > 141
- CCCCCn1cc(CC(=O)NC23CC4CC(CC(C4)C2)C3)c2cc(Br)ccc21 — lower, 32.4
- CCCCCn1cc(C(=O)NC23CC4CC(CC(C4)C2)C3)c2cc(-c3cccs3)ccc21 — lower, 568
- C=CCn1cc(CC(=O)NC2CCCCCC2)c2cc(-c3ccco3)ccc21 — not separable, > 26
- C=CCn1cc(C(=O)NC23CC4CC(CC(C4)C2)C3)c2cc(-c3ccccc3)ccc21 — lower, 26.5
- CCCCCn1cc(CC(=O)NC23CC4CC(CC(C4)C2)C3)c2cc(-c3ccccc3)ccc21 — lower, 34
- CCCn1cc(CC(=O)NC23CC4CC(CC(C4)C2)C3)c2cc(-c3ccccc3)ccc21 — lower, 128
- O=C(Cc1cn(Cc2ccccc2)c2ccc(-c3ccccc3)cc12)NC12CC3CC(CC(C3)C1)C2 — not separable, > 52
- C=CCn1cc(CC(=O)NC23CC4CC(CC(C4)C2)C3)c2cc(Br)ccc21 — not separable, > 9
- C=CCn1cc(C(=O)NC23CC4CC(CC(C4)C2)C3)c2cc(-c3ccco3)ccc21 — lower, 488
- CCCCCn1cc(C(=O)NC23CC4CC(CC(C4)C2)C3)c2cc(-c3ccco3)ccc21 — lower, 138

These molecules were tested on Mus musculus (assay: Antinociceptive activity in mouse assessed as reduction of formalin-induced nocifensive response at 1 mg/kg, ip administered 15 mins before formalin challenge measured for 0 to 7 mins in presence of CB2 agonist COR167).
Assay type: functional, organism-based
Design: dose 1 mg/kg
Procedure, shortened: as §1

With `CCCCCn1cc(C(=O)C(=O)NC23CC4CC(CC(C4)C2)C3)c2cc(-c3ccco3)ccc21` the Activity was “Active”.
`CCCCCn1cc(C(=O)NC23CC4CC(CC(C4)C2)C3)c2cc(-c3ccco3)ccc21` was tested, and the Activity was “inactive”.
